The list is not random: actives were taken first. Their share in the collection is about 2.3%.
TRPC4 inh – blocks the mouse TRPC4 cation channel; Q9QUQ5; HEK293 TRPC4beta/mu-opioid, DAMGO-evoked Fluo4 calcium flux; stronger effect = lower value; B-score at 10 µM; 300,000 tested, 0.39% active; AID 2247;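 active = B-score over 3 SD under the library average, no early fluorescence shift, positive overall ratio signal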
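test system = HEK293 cells with stable TRPC4beta plus mu-opioid receptor expression | detection = Fluo4 Ca2+ flux fluorescence | read-out = integrated fluorescence ratio relative to baseline, converted to per-well B score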
TRPC4 PAM – allosterically enhances the mouse TRPC4 cation channel; Q9QUQ5; HEK293 TRPC4beta/mu-opioid, DAMGO EC20, Fluo-4 Ca2+ flux; stronger effect = higher value; B-score at 10 µM; 310,000 tested, 0.42% active; AID 2227;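 active = B-score of calcium response area above 5 SD of library B-scores, with initial fluorescence ratio within 5 SD of library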
TRPC6 inh – inhibitors of mouse TRPC6 channel; Q61143; HEK293-TRPC6, membrane potential dye, ACh-evoked depolarization; stronger effect = lower value; B-score at 10 µM; 310,000 tested, 1.1% active;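 active = B-score under library mean minus 3 SD, initial fluorescence not abnormally high, positive integrated signal ratio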;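 also: B-score derived from integrated fluorescence ratio over the kinetic read; more negative B-score means stronger inhibition of depolarization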
Target sequence (Q61143 whole entry, looked up): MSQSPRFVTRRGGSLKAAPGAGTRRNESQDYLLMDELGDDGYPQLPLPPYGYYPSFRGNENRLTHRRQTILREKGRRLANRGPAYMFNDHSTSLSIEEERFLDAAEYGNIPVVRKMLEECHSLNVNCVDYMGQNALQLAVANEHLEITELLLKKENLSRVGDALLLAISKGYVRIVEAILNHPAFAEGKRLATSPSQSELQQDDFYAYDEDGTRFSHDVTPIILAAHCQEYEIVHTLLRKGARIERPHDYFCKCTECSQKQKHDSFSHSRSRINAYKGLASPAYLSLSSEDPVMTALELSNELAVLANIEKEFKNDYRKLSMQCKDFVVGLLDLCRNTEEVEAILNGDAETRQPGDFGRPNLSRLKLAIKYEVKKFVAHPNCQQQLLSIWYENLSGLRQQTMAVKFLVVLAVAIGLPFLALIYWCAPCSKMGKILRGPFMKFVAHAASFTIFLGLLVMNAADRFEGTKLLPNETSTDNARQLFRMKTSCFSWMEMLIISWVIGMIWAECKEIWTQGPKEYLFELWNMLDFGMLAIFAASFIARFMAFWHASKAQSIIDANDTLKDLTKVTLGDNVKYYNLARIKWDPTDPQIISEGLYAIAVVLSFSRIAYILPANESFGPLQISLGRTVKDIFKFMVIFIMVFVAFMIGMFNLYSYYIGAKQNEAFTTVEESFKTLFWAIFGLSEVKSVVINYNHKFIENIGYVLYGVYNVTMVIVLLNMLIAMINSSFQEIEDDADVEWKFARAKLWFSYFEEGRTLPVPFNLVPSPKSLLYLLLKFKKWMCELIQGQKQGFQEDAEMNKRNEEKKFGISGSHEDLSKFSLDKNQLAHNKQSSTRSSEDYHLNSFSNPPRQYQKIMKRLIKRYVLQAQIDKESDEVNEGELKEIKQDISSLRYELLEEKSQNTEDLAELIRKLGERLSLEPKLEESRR
TRPC6 activator – mouse TRPC6 channel activation. HEK293-TRPC6 membrane potential dye fluorescence; stronger effect = higher value. 310,000 tested, 0.13% active. B-score at 10 µM. AID 2550. Q61143;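 active = B-score of the integrated fluorescence ratio above library mean plus 3 SD, and starting fluorescence ratio within library mean plus 5 SD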;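 also: higher score means more depolarization so channel activation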
TRPC4 agonist – activators of mouse TRPC4 channel; Q9QUQ5; HEK293 TRPC4beta/mu-opioid, Fluo4 calcium fluorescence; stronger effect = higher value; B-score at 10 µM; 310,000 tested, 0.49% active; AID 2237;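 active = B-score above 5 SD of library B-scores, and initial fluorescence ratio not above library mean plus 5 SD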;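 also: positive B-score marks a calcium rise read as TRPC4 activation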
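Assay system: HEK293 stable line with TRPC4beta plus mu-opioid receptor. Times: dye 45 min RT, read 110 s. Measured by: kinetic Fluo4 calcium fluorescence. Measure: B score of integrated ratio. Controls: assay buffer as low control, maximal DAMGO as high control.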
TRPC4 spec 2 – mouse TRPC4 off-target activity of TRPC6 inhibitors, second screen. shares compounds with TRPC6 inh. 920 tested, 42% active. inhibition, % at 10 µM. HEK293 TRPC4/MOR, membrane potential dye fluorescence; channel activated by saturating DAMGO dose;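 active = compounds whose fluorescence signal differed from control wells by over 3 SD, either direction, in both duplicate plates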
TRPC4 spec – tests whether TRPC6 inhibitors also affect mouse TRPC4 | shares compounds with TRPC6 inh | HEK293 TRPC4/mu-opioid, membrane potential fluorescence | activity change, negative = inhibition, % at 10 µM | 920 tested, 61% active | AID 2777;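 active = rise or fall in signal beyond 3 SD of buffer-only wells in both replicate plates, either sign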;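 also: integrated kinetic ratio of fluorescence range over baseline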
HEK293 MPD ctr 2-1 – second check of TRPC6 inhibitor effects in parental HEK293 cells. shares compounds with TRPC6 inh. parental HEK293 membrane potential dye fluorescence; maximal acetylcholine challenge after compound addition. signal change vs control, % at 10 µM. 920 tested, 31% active;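 active = membrane potential signal moving either way by over 3 SD of the maximum-effect control, in both duplicate plates, meaning non-specific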
HEK293 MPD ctr-1 – checks TRPC6 inhibitor effects in parental HEK293 cells; shares compounds with TRPC6 inh; parental HEK293 membrane potential dye fluorescence; membrane potential signal change, % at 10 µM; 920 tested, 60% active; AID 2780;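 active = membrane potential signal shifting up or down by more than 3 SD of buffer-only wells, on both duplicate plates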
HEK293 MPD ctr-2 – checks TRPC6 modulator effects in parental HEK293 cells | shares compounds with TRPC6 inh | membrane potential dye fluorescence | membrane potential signal change, % at 10 µM | 2,400 tested, 51% active;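 active = membrane potential signal moves up or down beyond 5 SD from buffer-only wells, on both duplicate plates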
HEK293 MPD ctr 2-2 – second counter-screen for TRPC6 modulators: effect in parental HEK293 cells; shares compounds with TRPC6 inh; membrane potential dye fluorescence; after compound, maximal acetylcholine stimulation; AID 488926; inhibition, % at 10 µM; 2,400 tested, 14% active;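 active = membrane potential signal drops by more than 5 SD from the mean control signal, in both duplicate plates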
TRPC4 ctr mod – tests whether TRPC6 modulators also affect mouse TRPC4; 2,400 tested, 69% active; percent change from control (negative = decrease, positive = increase), % at 10 µM; shares compounds with TRPC6 inh; AID 488927; HEK293 TRPC4/mu-opioid, membrane potential fluorescence;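 active = membrane potential signal moved up or down beyond 5 SD of buffer control wells, in both duplicate plates, actives on both sides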
TRPC4 ctr inh 2 – second check of whether TRPC6 modulators also affect mouse TRPC4; shares compounds with TRPC6 inh; HEK293 TRPC4/mu-opioid, membrane potential dye fluorescence; stimulated with maximal-effect DAMGO; inhibition, % at 10 µM; 2,400 tested, 55% active;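 active = drop in membrane potential signal beyond 5 SD of the control wells in both duplicate plates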;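 also: TRPC4 counter screen for TRPC6 hits run under conditions tuned for TRPC6 not TRPC4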
TRPC6 block conf – confirmation of mouse TRPC6 inhibitors; shares compounds with TRPC6 inh; HEK293-TRPC6, membrane potential dye, ACh-evoked depolarization; inhibition, % at 10 µM; 3,300 tested, 43% active; AID 488960;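 active = fluorescence ratio falls more than 5 SD below the full-stimulation control mean, in both duplicate runs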;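 also: integrated fluorescence ratio of peak minus minimum over baseline after agonist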
TRPC6 act confirm – confirmation of mouse TRPC6 activators. shares compounds with TRPC6 inh. activation, % at 10 µM. HEK293-TRPC6 membrane potential dye fluorescence, FDSS. 2,800 tested, 11% active;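 active = ratio signal rise beyond 5 SD above unstimulated control wells' mean, seen in both duplicate runs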
A number is an active result.

What do the screens show for `c1ccc(C2=NP(N3CCOCC3)(N3CCOCC3)=NC(N3CCOCC3)=N2)cc1`?
TRPC4 inh: inactive; TRPC4 PAM: inactive; TRPC6 inh: inactive; TRPC6 activator: inactive; TRPC4 agonist: inactive

Results for CCC(CO)(C(=O)OC1C[N+]2(C)CCC1CC2)c1ccccc1 (centres undefined) ?
TRPC4 inh: inactive; TRPC4 PAM: inactive; TRPC6 inh: -11; TRPC6 activator: inactive; TRPC4 agonist: inactive; TRPC4 spec 2: inactive; TRPC4 spec: inactive; HEK293 MPD ctr 2-1: -30%; HEK293 MPD ctr-1: inactive; TRPC6 block conf: 97%; TRPC6 act confirm: inactive

How did COc1cc2c(cc1OC)-c1c(OC)c(OC)c(OC)c3ccnc(c13)C2=O do in these assays?
TRPC4 inh: inactive; TRPC4 PAM: inactive; TRPC6 inh: -7; TRPC6 activator: inactive; TRPC4 agonist: inactive; HEK293 MPD ctr-2: -142%; HEK293 MPD ctr 2-2: inactive; TRPC4 ctr mod: -29%; TRPC4 ctr inh 2: 74%; TRPC6 block conf: 56%; TRPC6 act confirm: inactive

How did C[n+]1c(-c2ccccc2)c2cc(N)ccc2c2ccc(N)cc21 do in these assays?
TRPC4 inh: inactive; TRPC4 PAM: inactive; TRPC6 inh: -6.7; TRPC6 activator: inactive; TRPC4 agonist: inactive; HEK293 MPD ctr-2: -208%; HEK293 MPD ctr 2-2: 80%; TRPC4 ctr mod: -73%; TRPC4 ctr inh 2: 68%; TRPC6 block conf: 56%; TRPC6 act confirm: inactive

What do the screens show for `O=C(CCC(=O)N1CC2C[C@@H](C1)Cn1c2cccc1=O)NCCc1ccccc1`?
TRPC4 inh: inactive; TRPC4 PAM: inactive; TRPC6 inh: inactive; TRPC6 activator: inactive; TRPC4 agonist: inactive

How did O=C(C(=O)N1CCOCC1)c1cn(Cc2ccccc2)c2ccccc12 do in these assays?
TRPC4 inh: inactive; TRPC4 PAM: inactive; TRPC6 inh: inactive; TRPC6 activator: inactive; TRPC4 agonist: inactive

How did C[N+]12CCC(CC1)C(OC(=O)C(O)(c1ccccc1)c1ccccc1)C2 (centres undefined) do in these assays?
TRPC4 inh: inactive; TRPC4 PAM: inactive; TRPC6 inh: -8.8; TRPC6 activator: inactive; TRPC4 agonist: inactive; TRPC4 spec 2: inactive; TRPC4 spec: inactive; HEK293 MPD ctr 2-1: 8.0%; HEK293 MPD ctr-1: inactive; TRPC6 block conf: 81%; TRPC6 act confirm: inactive

Results for C[N+]12CCC(CC1)C(C(O)(c1cccc(Cl)c1)c1cccc(Cl)c1)C2 (centres undefined) ?
TRPC4 inh: inactive; TRPC4 PAM: inactive; TRPC6 inh: inactive; TRPC6 activator: inactive; TRPC4 agonist: inactive
